Assay results: ChEMBL document CHEMBL5247578, “Effective synthesis of benzimidazoles-imidazo[1,2-a]pyrazine conjugates: A comparative study of mono-and bis-benzimidazoles for antitumor activity” (Eur J Med Chem, 2019)

How the values were obtained:
Assay type in all cases: functional
OVCAR-3 = experiment: Growth inhibition against human OVCAR-3 cells incubated for 48 hrs by sulforhodamine B assay
NCI-H460 = experiment: Antiproliferative activity against human NCI-H460 cells assessed as cell growth inhibition at 10 uM incubated for 48 hrs by sulforhodamine B assay relative to control
Summary of the method: (§1)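 NCI-60 single-dose screen at 10^-5 M. Cells grown in RPMI 1640 with 5% FBS and 2 mM L-glutamine, plated at 5,000–40,000 cells/well, and preincubated 24 h. Drug (DMSO stock) added and incubated 48 h at 37 °C, 5% CO2. Adherent cells fixed with cold TCA, stained with 0.4% SRB in 1% acetic acid, dye solubilized in 10 mM trizma base, A515 read. Percent growth taken against time-zero and untreated control.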

COLO 205 = experiment: Antiproliferative activity against human COLO 205 cells assessed as cell growth inhibition at 10 uM incubated for 48 hrs by sulforhodamine B assay relative to control
Summary of the method: (§2)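 Single-dose NCI-60 prescreen at 10^-5 M. Cells in RPMI 1640 with 5% FBS and 2 mM L-glutamine, seeded 5,000–40,000 cells/well with 24 h preincubation, then drug exposure for 48 h at 37 °C under 5% CO2. Growth read by SRB staining of TCA-fixed cells at 515 nm against time-zero and untreated controls. Negative growth values denote cell kill.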

UACC-62 = experiment: Antiproliferative activity against human UACC-62 cells assessed as cell growth inhibition at 10 uM incubated for 48 hrs by sulforhodamine B assay relative to control; summary of the method: as §1
T47D = experiment: Antiproliferative activity against human T47D cells assessed as cell growth inhibition at 10 uM incubated for 48 hrs by sulforhodamine B assay relative to control; summary of the method: as §1
TK-10 = experiment: Antiproliferative activity against human TK-10 cells assessed as cell growth inhibition at 10 uM incubated for 48 hrs by sulforhodamine B assay relative to control; summary of the method: as §1
SW-620 = experiment: Antiproliferative activity against human SW620 cells assessed as cell growth inhibition at 10 uM incubated for 48 hrs by sulforhodamine B assay relative to control; summary of the method: as §1
UACC-257 = experiment: Antiproliferative activity against human UACC-257 cells assessed as cell growth inhibition at 10 uM incubated for 48 hrs by sulforhodamine B assay relative to control; summary of the method: as §1
KM12 = experiment: Antiproliferative activity against human KM12 cells assessed as cell growth inhibition at 10 uM incubated for 48 hrs by sulforhodamine B assay relative to control; summary of the method: as §1
SK-OV-3 = experiment: Antiproliferative activity against human SK-OV-3 cells assessed as cell growth inhibition at 10 uM incubated for 48 hrs by sulforhodamine B assay relative to control; summary of the method: as §1
K562 = experiment: Antiproliferative activity against human K562 cells assessed as cell growth inhibition at 10 uM incubated for 48 hrs by sulforhodamine B assay relative to control; summary of the method: as §1
NCI-H226 = experiment: Antiproliferative activity against human NCI-H226 cells assessed as cell growth inhibition at 10 uM incubated for 48 hrs by sulforhodamine B assay relative to control; summary of the method: as §1
CCRF-CEM = experiment: Antiproliferative activity against human CCRF-CEM cells assessed as cell growth inhibition at 10 uM incubated for 48 hrs by sulforhodamine B assay relative to control; summary of the method: as §2
OVCAR-5 [1] = experiment: Antiproliferative activity against human OVCAR-5 cells assessed as cell growth inhibition at 10 uM incubated for 48 hrs by sulforhodamine B assay relative to control; summary of the method: as §1
IGROV-1 = experiment: Antiproliferative activity against human IGROV-1 cells assessed as cell growth inhibition at 10 uM incubated for 48 hrs by sulforhodamine B assay relative to control; summary of the method: as §1
OVCAR-4 = experiment: Antiproliferative activity against human OVCAR-4 cells assessed as cell growth inhibition at 10 uM incubated for 48 hrs by sulforhodamine B assay relative to control; summary of the method: as §1
SNB-75 = experiment: Antiproliferative activity against human SNB-75 cells assessed as cell growth inhibition at 10 uM incubated for 48 hrs by sulforhodamine B assay relative to control; summary of the method: as §1
HCC 2998 = experiment: Antiproliferative activity against human HCC 2998 cells assessed as cell growth inhibition at 10 uM incubated for 48 hrs by sulforhodamine B assay relative to control
Summary of the method: (§3)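 NCI-60 one-dose prescreen at 10^-5 M. Cells grown in RPMI 1640 with 5% FBS and 2 mM glutamine, preincubated 24 h, then exposed 48 h at 37 °C. Adherent lines TCA-fixed, SRB-stained, A515 read. Growth percent relative to time-zero and control; negative values mean cell kill.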

SN12C = experiment: Antiproliferative activity against human SN12C cells assessed as cell growth inhibition at 10 uM incubated for 48 hrs by sulforhodamine B assay relative to control; summary of the method: as §1
OVCAR-5 [2] = experiment: Antiproliferative activity against human OVCAR-5 cells assessed as cell growth inhibition by measuring lethal concentration incubated for 48 hrs by sulforhodamine B assay; conditions: read-out: LC50 (the source's name)
SK-MEL-5 = experiment: Antiproliferative activity against human SK-MEL-5 cells assessed as cell growth inhibition at 10 uM incubated for 48 hrs by sulforhodamine B assay relative to control; summary of the method: as §1
NCI-H23 = experiment: Antiproliferative activity against human NCI-H23 cells assessed as cell growth inhibition at 10 uM incubated for 48 hrs by sulforhodamine B assay relative to control; summary of the method: as §1
NCI-H522 = experiment: Antiproliferative activity against human NCI-H522 cells assessed as cell growth inhibition at 10 uM incubated for 48 hrs by sulforhodamine B assay relative to control; summary of the method: as §1
A549 = experiment: Antiproliferative activity against human A549 cells assessed as cell growth inhibition at 10 uM incubated for 48 hrs by sulforhodamine B assay relative to control; summary of the method: as §2
Hs-578T = experiment: Antiproliferative activity against human Hs-578T cells assessed as cell growth inhibition at 10 uM incubated for 48 hrs by sulforhodamine B assay relative to control; summary of the method: as §1
HOP-92 = experiment: Antiproliferative activity against human HOP-92 cells assessed as cell growth inhibition at 10 uM incubated for 48 hrs by sulforhodamine B assay relative to control; summary of the method: as §3
SK-MEL-28 = experiment: Antiproliferative activity against human SK-MEL-28 cells assessed as cell growth inhibition at 10 uM incubated for 48 hrs by sulforhodamine B assay relative to control; summary of the method: as §1
DU-145 = experiment: Growth inhibition against human DU-145 cells incubated for 48 hrs by sulforhodamine B assay
PC-3 = experiment: Antiproliferative activity against human PC-3 cells assessed as cell growth inhibition at 10 uM incubated for 48 hrs by sulforhodamine B assay relative to control; summary of the method: as §1
RPMI-8226 = experiment: Antiproliferative activity against human RPMI-8226 cells assessed as cell growth inhibition at 10 uM incubated for 48 hrs by sulforhodamine B assay relative to control; summary of the method: as §1
CAKI-1 = experiment: Antiproliferative activity against human CAKI-1 cells assessed as cell growth inhibition at 10 uM incubated for 48 hrs by sulforhodamine B assay relative to control; summary of the method: as §2
Malme-3M = experiment: Antiproliferative activity against human Malme-3M cells assessed as cell growth inhibition at 10 uM incubated for 48 hrs by sulforhodamine B assay relative to control; summary of the method: as §1
HOP-62 = experiment: Antiproliferative activity against human HOP-62 cells assessed as cell growth inhibition at 10 uM incubated for 48 hrs by sulforhodamine B assay relative to control; summary of the method: as §3

Structure (SMILES) | GI50 (OVCAR-3) | inhibition at 10 µM (NCI-H460) | inhibition at 10 µM (COLO 205) | inhibition at 10 µM (UACC-62) | inhibition at 10 µM (T47D) | inhibition at 10 µM (TK-10) | inhibition at 10 µM (SW-620) | inhibition at 10 µM (UACC-257) | inhibition at 10 µM (KM12) | inhibition at 10 µM (SK-OV-3) | inhibition at 10 µM (NCI-H226) | inhibition at 10 µM (CCRF-CEM) | inhibition at 10 µM (OVCAR-5 [1]) | inhibition at 10 µM (IGROV-1) | inhibition at 10 µM (OVCAR-4) | inhibition at 10 µM (SNB-75) | inhibition at 10 µM (HCC 2998) | inhibition at 10 µM (SN12C) | CC50 (OVCAR-5 [2]) | inhibition at 10 µM (SK-MEL-5) | also measured
COc1ccc(-c2cn3ccnc3c(-c3ccc4ncn(C5CCCCC5)c4c3)n2)cc1 | 0.411 µM | 91.1% | -8.01% | 65.2% | -8.6% | 18.5% | 77.8% | 26.3% | 83.2% | 74.3% | 35.9% | 93.3% | 58.8% | 53.4% | 46.4% | -26.3% | 62.6% | 63.6% | > 100 µM | 92.3% | inhibition at 10 µM (K562): 92%; inhibition at 10 µM (NCI-H23): 62.1%; inhibition at 10 µM (NCI-H522): -20.9%; inhibition at 10 µM (A549): 68.6%; inhibition at 10 µM (Hs-578T): 80%; inhibition at 10 µM (HOP-92): 52.3%; inhibition at 10 µM (SK-MEL-28): 47.7%; GI50 (DU-145): 1.07 µM; inhibition at 10 µM (PC-3): 95.2%; inhibition at 10 µM (RPMI-8226): 95.6%
c1ccc(Cn2cnc3ccc(-c4nc(-c5ccc6c(c5)ncn6C5CCCCC5)cn5ccnc45)cc32)cc1 | 2.27 µM | -20.3% | -29.9% | -31.2% | -2.12% | 94.8% | 97.8% | -32.7% | -39.4% | -22.2% | -63.1% | 94.4% | -29% | 94.2% | 83.2% | -67.4% | -88% | -35.4% | > 100 µM | -84% | inhibition at 10 µM (CAKI-1): 56.7%; inhibition at 10 µM (NCI-H23): -22.8%; inhibition at 10 µM (NCI-H522): -35.2%; inhibition at 10 µM (A549): -5.05%; inhibition at 10 µM (Hs-578T): 99.6%; inhibition at 10 µM (HOP-92): -83.6%; inhibition at 10 µM (SK-MEL-28): 99.6%; inhibition at 10 µM (Malme-3M): -15.4%; GI50 (DU-145): 3.04 µM; inhibition at 10 µM (PC-3): -39.5%; inhibition at 10 µM (HOP-62): -9.39%; inhibition at 10 µM (RPMI-8226): -41.2%
